# Laboratory results published in ChEMBL document CHEMBL1122631, “2,3,4,4a,5,9b-Hexahydro-1H-indeno[1,2-b]pyridines: potential antidepressants” (J Med Chem, 1984).
# pIC50: −log10 of the molar value.
# Key:
# [1] = system: Mus musculus; test: Prevention of tetrabenazine (TBZ)-induced ptosis in mice after intraperitoneal administration.; format: functional, organism-based
# In short: (§1)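 Mice given compound ip in 1% methylcellulose (10 mL/kg), 30 min before tetrabenazine 40 mg/kg base ip; solvent+TBZ control per test. Ptosis scored 30 min after TBZ (+1 min) as 100/50/0% (closed/half/open), not normalized.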
# [2] = Acute toxicity in mice, after intraperitoneal administration.; format: organism-based; settings: mouse, in vivo, ip
# In short: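 Mice, groups of 10, given compound suspended in 1% methylcellulose ip at 10 mL/kg, then housed with food and water ad libitum. Observed hourly up to 6 h; deaths recorded at 24 and 48 h.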
# [3] = system: Mus musculus; test: Prevention of tetrabenazine induced ptosis in mice following i.p. administration.; format: functional; settings: ip; in short: as §1
# [4] = species: Rattus norvegicus; test: Compound was tested for inhibition of uptake of [14C]norepinephrine (NE) into rat brain hypothalamus, in vitro; Not determined.; format: functional
# In short: (§2)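 Rat brain synaptosomes (Whittaker method) incubated with labelled monoamine (1 × 10^-7 mol final) at 37 °C with or without drug. [14C]NE and [14C]5-HT uptake in Krebs-Henseleit bicarbonate pH 7.4 with 11 mmol glucose; [3H]DA uptake in phosphate buffer, corpus striatum synaptosomes. Time: 5 min whole brain, 10 min hypothalamus. Nonspecific binding at 0 °C; membrane filtration, scintillation counting; IC50 from 3–4 concentrations, at least triplicate.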
# [5] = species: Rattus norvegicus; test: Compound was tested for inhibition of uptake of [14C]5-HT (5-HT) into rat whole brain, in vitro; Not determined.; format: functional; in short: as §2
# [6] = Therapeutic index (TI), ratio of LD50 and ED50 (TBZ) in mice after i.p. administration; settings: mouse, in vivo, ip
# [7] = species: Rattus norvegicus; test: Compound was tested for inhibition of uptake of [14C]5-HT (5-HT) into rat whole brain, in vitro.; format: functional; in short: as §2
# [8] = species: Rattus norvegicus; test: Compound was tested for inhibition of uptake of [14C]norepinephrine (NE) into rat brain hypothalamus, in vitro.; format: functional; in short: as §2
SMILES,ED50 [1],LD50 [2],also measured
COc1ccc2c(c1)[C@H](c1ccc(N(C)C)cc1)[C@@H]1CCCN[C@H]21,No activity detected up to a dose of 1/5 LD50 ip in mice,48 mg/kg,
Cc1cccc([C@@H]2c3ccccc3[C@@H]3[C@H]2CCCN3C)c1,,134 mg/kg,ED50 [3]: 5 mg/kg
COc1ccc2c(c1)[C@@H](c1ccc(C)cc1)[C@@H]1CCCN(C)[C@H]21,No activity detected up to a dose of 1/5 LD50 ip in mice,67 mg/kg,
CC(C)c1ccc([C@@H]2c3cc(O)ccc3[C@H]3NCCC[C@@H]23)cc1,No activity detected up to a dose of 1/5 LD50 ip in mice,50 mg/kg,
Cc1ccc([C@@H]2c3cc(O)ccc3[C@@H]3[C@H]2CCCN3C)cc1,No activity detected up to a dose of 1/5 LD50 ip in mice,187 mg/kg,
Fc1ccc([C@H]2c3ccccc3[C@H]3NCCC[C@@H]23)cc1,No activity detected up to a dose of 1/5 LD50 ip in mice,61 mg/kg,
CN(C)c1ccc([C@H]2c3cc(O)ccc3[C@H]3NCCC[C@@H]23)cc1,No activity detected up to a dose of 1/5 LD50 ip in mice,67 mg/kg,
COc1cc2c(cc1OC)[C@@H]1[C@@H](CCCN1C)[C@@H]2c1ccccc1,,,IC50 [4]: No compound available; IC50 [5]: No compound available
Cc1ccccc1[C@H]1c2ccccc2[C@H]2NCCC[C@@H]12,No activity detected up to a dose of 1/5 LD50 ip in mice,52 mg/kg,
COc1cc2c(cc1OC)[C@H]1NCCC[C@H]1[C@H]2c1ccccc1,No activity detected up to a dose of 1/5 LD50 ip in mice,70 mg/kg,
Cc1ccc([C@@H]2c3ccccc3[C@H]3NCCC[C@@H]23)cc1N,,40 mg/kg,ED50 [3]: 2 mg/kg; selectivity ratio [6]: 20
CC(C)c1ccc([C@H]2c3cc(O)ccc3[C@H]3NCCC[C@@H]23)cc1,No activity detected up to a dose of 1/5 LD50 ip in mice,90 mg/kg,
CN1CCC[C@H]2[C@@H](c3ccc(O)cc3)c3ccccc3[C@H]21,,,IC50 [4]: No compound available; IC50 [5]: No compound available
Cc1ccc([C@H]2c3cc(O)ccc3[C@@H]3[C@H]2CCCN3C)cc1,No activity detected up to a dose of 1/5 LD50 ip in mice,9 mg/kg,
CN1CCC[C@H]2[C@@H](c3ccc(F)cc3)c3ccccc3[C@H]21,No activity detected up to a dose of 1/5 LD50 ip in mice,22 mg/kg,
COc1cc2c(cc1OC)[C@H]1NCCC[C@H]1[C@@H]2c1ccccc1,,,IC50 [4]: No compound available; IC50 [5]: No compound available
COc1ccc2c(c1)[C@@H](c1ccc(N(C)C)cc1)[C@@H]1CCCN[C@H]21,,,IC50 [4]: No compound available; IC50 [5]: No compound available
CCCN1CCC[C@H]2[C@@H](c3ccccc3)c3ccccc3[C@H]21,No activity detected up to a dose of 1/5 LD50 ip in mice,90 mg/kg,
COc1ccc2c(c1)[C@H](c1ccc(N)cc1)[C@@H]1CCCN[C@H]21,No activity detected up to a dose of 1/5 LD50 ip in mice,50 mg/kg,
Cc1cccc([C@H]2c3ccccc3[C@@H]3[C@H]2CCCN3C)c1,No activity detected up to a dose of 1/5 LD50 ip in mice,5 mg/kg,
Cc1ccc([C@@H]2c3ccccc3[C@H]3NCCC[C@@H]23)cc1,,60 mg/kg,ED50 [3]: 1 mg/kg; selectivity ratio [6]: 60
Cc1ccccc1[C@@H]1c2ccccc2[C@H]2NCCC[C@@H]12,No activity detected up to a dose of 1/5 LD50 ip in mice,80 mg/kg,
COc1cc2c(cc1OC)[C@H]1NCCC[C@H]1[C@H]2c1ccc(N)cc1,No activity detected up to a dose of 1/5 LD50 ip in mice,94 mg/kg,
FC(F)(F)c1ccccc1[C@H]1c2ccccc2[C@H]2NCCC[C@@H]12,No activity detected up to a dose of 1/5 LD50 ip in mice,24 mg/kg,
Cc1ccc([C@H]2c3ccccc3[C@H]3NCCC[C@@H]23)cc1,,120 mg/kg,ED50 [3]: 20 mg/kg; selectivity ratio [6]: 6
CN(C)c1ccc([C@@H]2c3cc(O)ccc3[C@H]3NCCC[C@@H]23)cc1,No activity detected up to a dose of 1/5 LD50 ip in mice,159 mg/kg,
Fc1ccccc1[C@H]1c2ccccc2[C@H]2NCCC[C@@H]12,No activity detected up to a dose of 1/5 LD50 ip in mice,71 mg/kg,
Cc1ccc([C@H]2c3cc(O)ccc3[C@H]3NCCC[C@@H]23)cc1,No activity detected up to a dose of 1/5 LD50 ip in mice,34 mg/kg,

SMILES,ED50 [1],LD50 [2],also measured
Nc1cccc([C@@H]2c3ccccc3[C@H]3NCCC[C@@H]23)c1,,40 mg/kg,ED50 [3]: 2 mg/kg; selectivity ratio [6]: 20
CN1CCC[C@H]2[C@@H](c3ccccc3)c3ccccc3[C@H]21,No activity detected up to a dose of 1/5 LD50 ip in mice,36 mg/kg,
Oc1ccc([C@H]2c3ccccc3[C@H]3NCCC[C@@H]23)cc1,,,IC50 [4]: No compound available; IC50 [5]: No compound available
COc1cc2c(cc1OC)[C@H]1NCCC[C@H]1[C@@H]2c1cccnc1,,,IC50 [4]: No compound available; IC50 [5]: No compound available
Cc1cccc([C@H]2c3ccccc3[C@H]3NCCC[C@@H]23)c1,No activity detected up to a dose of 1/5 LD50 ip in mice,34 mg/kg,
COc1ccc([C@H]2c3ccccc3[C@@H]3[C@H]2CCCN3C)cc1,,,IC50 [4]: No compound available; IC50 [5]: No compound available
COc1ccc2c(c1)[C@H](c1ccc(C)cc1)[C@@H]1CCCN(C)[C@H]21,No activity detected up to a dose of 1/5 LD50 ip in mice,6 mg/kg,
CN1CCC[C@H]2[C@@H](c3ccc(N)cc3)c3ccccc3[C@H]21,,7 mg/kg,ED50 [3]: 0.5 mg/kg; selectivity ratio [6]: 14
c1ccc2c(c1)[C@H](c1ccncc1)[C@@H]1CCCN[C@H]21,,,IC50 [4]: No compound available; IC50 [5]: No compound available
Cc1ccccc1[C@@H]1c2ccccc2[C@@H]2[C@H]1CCCN2C,,106 mg/kg,ED50 [3]: > 40 mg/kg
Cc1ccc([C@H]2c3ccccc3[C@H]3NCCC[C@@H]23)cc1N,No activity detected up to a dose of 1/5 LD50 ip in mice,45 mg/kg,
COc1ccc2c(c1)[C@H](c1ccc(C)cc1)[C@@H]1CCCN[C@H]21,No activity detected up to a dose of 1/5 LD50 ip in mice,54 mg/kg,
CNCCCN1c2ccccc2CCc2ccccc21 [DESIPRAMINE],,,pIC50 [7]: 7.96; pIC50 [8]: 7.60
Cc1cccc([C@@H]2c3ccccc3[C@H]3NCCC[C@@H]23)c1,,21 mg/kg,ED50 [3]: 0.3 mg/kg
Nc1cccc([C@H]2c3ccccc3[C@H]3NCCC[C@@H]23)c1,,28 mg/kg,ED50 [3]: 2 mg/kg
Cc1ccc([C@H]2c3ccccc3[C@@H]3[C@H]2CCCN3C)cc1,No activity detected up to a dose of 1/5 LD50 ip in mice,< 1 mg/kg,
CN1CCC[C@H]2[C@@H](c3ccccc3F)c3ccccc3[C@H]21,No activity detected up to a dose of 1/5 LD50 ip in mice,8 mg/kg,
CCCCOc1ccc([C@H]2c3ccccc3[C@H]3NCCC[C@@H]23)cc1,,,IC50 [4]: No compound available; IC50 [5]: No compound available
COc1cc2c(cc1OC)[C@@H]1[C@@H](CCCN1C)[C@H]2c1ccccc1,No activity detected up to a dose of 1/5 LD50 ip in mice,70 mg/kg,
COc1ccc2c(c1)[C@@H](c1ccc(C(C)C)cc1)[C@@H]1CCCN[C@H]21,,,IC50 [4]: No compound available; IC50 [5]: No compound available
c1ccc([C@H]2c3ccccc3[C@H]3NCCC[C@@H]23)cc1,No activity detected up to a dose of 1/5 LD50 ip in mice,50 mg/kg,
Cc1ccccc1[C@H]1c2ccccc2[C@@H]2[C@H]1CCCN2C,No activity detected up to a dose of 1/5 LD50 ip in mice,22 mg/kg,
CCCCOc1ccc([C@H]2c3ccccc3[C@@H]3[C@H]2CCCN3C)cc1,,,IC50 [4]: No compound available; IC50 [5]: No compound available
COc1cc2c(cc1OC)[C@H]1NCCC[C@H]1[C@@H]2c1ccc(N)cc1,,,IC50 [4]: No compound available; IC50 [5]: No compound available
COc1ccc2c(c1)[C@@H](c1ccc(C)cc1)[C@@H]1CCCN[C@H]21,,,IC50 [4]: No compound available; IC50 [5]: No compound available
COc1ccc2c(c1)[C@@H](c1ccc(N)cc1)[C@@H]1CCCN[C@H]21,,60 mg/kg,ED50 [3]: 1 mg/kg; selectivity ratio [6]: 60
Nc1ccc([C@H]2c3cc(O)ccc3[C@H]3NCCC[C@@H]23)cc1,No activity detected up to a dose of 1/5 LD50 ip in mice,85 mg/kg,
